Calls of active or inactive are those of the source. No cut-off for these calls is given here.
Experiments:
[1] = tested on: SNU-182; experiment: (§1) Inhibition of TGFbeta1-induced epithelial-mesenchymal transition in human SNU182 cells assessed as reduction in MMP9 activity measured after 48 hrs in presence of (E)-1-(9-Ethyl-9H-carbazol-3-yl)-5-(4-hydroxy-3-methoxyphenyl)pent-1-en-3-one by gelatin zymography assay; assay type: functional, cell-based
How it was run: (§2)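 Cells serum-starved overnight in 0.2% FBS medium, then left untreated or given TGF-β 5 ng/ml and/or the mixture for 48 h. MMP-2 and MMP-9 activity in conditioned medium determined by gelatin zymography.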

[2] = tested on: SNU-182; experiment: as §1, with “upregulation of Snail expression preincubated for 2 hrs followed by TGFbeta1 addition” for “MMP9 activity”, “Western blot method” for “gelatin zymography assay”; assay type: functional, cell-based
How it was run: (§3)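 SNU182 cells pretreated 2 h with single agents (12.5 or 40 µM) or the mixture (20 and 40 µM), then stimulated with TGF-β1 5 ng/ml for 48 h. E-cadherin and Snail protein detected by Western blot, with GAPDH as loading control.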

[3] = molecular target: Mothers against decapentaplegic homolog 2 (Homo sapiens) (UniProt Q15796); experiment: Inhibition of TGFbeta1-induced SMAD2 phosphorylation in human SNU182 cells at 20 to 40 uM preincubated for 2 hrs followed by TGFbeta1 addition measured after 48 hrs in presence of (E)-1-(9-Ethyl-9H-carbazol-3-yl)-5-(4-hydroxy-3-methoxyphenyl)pent-1-en-3-one by Western blot method; assay type: cell-based
Chain of Mothers against decapentaplegic homolog 2 (Homo sapiens) (Q15796 whole entry): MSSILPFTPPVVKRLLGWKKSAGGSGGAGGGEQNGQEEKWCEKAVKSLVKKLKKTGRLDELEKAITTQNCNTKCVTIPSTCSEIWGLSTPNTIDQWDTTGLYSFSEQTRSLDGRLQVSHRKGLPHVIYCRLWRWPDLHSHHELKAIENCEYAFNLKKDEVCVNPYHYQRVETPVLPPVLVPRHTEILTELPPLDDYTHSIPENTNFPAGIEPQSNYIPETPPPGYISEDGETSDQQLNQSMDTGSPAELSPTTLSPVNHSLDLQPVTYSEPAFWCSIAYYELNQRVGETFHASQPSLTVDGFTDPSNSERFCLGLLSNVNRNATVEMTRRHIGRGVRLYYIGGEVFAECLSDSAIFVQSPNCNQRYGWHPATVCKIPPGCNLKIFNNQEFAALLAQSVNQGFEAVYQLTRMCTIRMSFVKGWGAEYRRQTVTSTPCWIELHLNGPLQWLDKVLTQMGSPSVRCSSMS
How it was run: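 SNU182 cells given the mixture (20 and 40 µM) for 2 h, then TGF-β1 5 ng/ml for 48 h. Smad2/3 phosphorylation by Western blot, with total Smad2/3 as loading control.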

[4] = tested on: SNU-182; experiment: Inhibition of TGFbeta1-induced epithelial-mesenchymal transition in human SNU182 cells assessed as reduction in MMP2 activity measured after 48 hrs in presence of (E)-1-(9-Ethyl-9H-carbazol-3-yl)-5-(4-hydroxy-3-methoxyphenyl)pent-1-en-3-one by gelatin zymography assay; assay type: functional, cell-based; how it was run: as §2
[5] = molecular target: Mitogen-activated protein kinase; ERK1/ERK2 (Homo sapiens) (UniProt P27361+P28482); experiment: Inhibition of TGFbeta1-induced p44/42 MAPK phosphorylation in human SNU182 cells measured after 48 hrs in presence of (E)-1-(9-Ethyl-9H-carbazol-3-yl)-5-(4-hydroxy-3-methoxyphenyl)pent-1-en-3-one by Western blot method; assay type: cell-based
Chain of Mitogen-activated protein kinase; ERK1/ERK2 (Homo sapiens) (P27361 whole entry, looked up): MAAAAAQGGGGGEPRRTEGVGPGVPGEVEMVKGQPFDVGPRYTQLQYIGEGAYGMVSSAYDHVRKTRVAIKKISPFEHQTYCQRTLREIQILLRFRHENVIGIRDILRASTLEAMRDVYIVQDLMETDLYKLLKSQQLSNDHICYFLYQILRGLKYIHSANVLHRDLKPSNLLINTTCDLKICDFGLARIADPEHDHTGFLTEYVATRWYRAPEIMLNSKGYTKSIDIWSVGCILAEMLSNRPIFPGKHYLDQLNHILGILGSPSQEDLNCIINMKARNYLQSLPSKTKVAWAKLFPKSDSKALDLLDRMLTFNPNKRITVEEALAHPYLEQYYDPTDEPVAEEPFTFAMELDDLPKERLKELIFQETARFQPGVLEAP
Chain of Mitogen-activated protein kinase; ERK1/ERK2 (Homo sapiens) (P28482 whole entry, looked up): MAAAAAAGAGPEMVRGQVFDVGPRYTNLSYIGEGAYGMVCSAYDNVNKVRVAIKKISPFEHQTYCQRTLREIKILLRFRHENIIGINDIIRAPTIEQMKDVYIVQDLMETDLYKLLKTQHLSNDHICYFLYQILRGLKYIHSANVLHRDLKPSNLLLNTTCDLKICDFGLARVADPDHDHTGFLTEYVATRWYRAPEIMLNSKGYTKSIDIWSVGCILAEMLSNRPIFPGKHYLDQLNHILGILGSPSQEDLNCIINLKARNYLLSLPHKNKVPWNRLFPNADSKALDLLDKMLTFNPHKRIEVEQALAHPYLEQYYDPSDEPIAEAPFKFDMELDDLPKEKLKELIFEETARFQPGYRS
How it was run: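 SNU182 cells incubated 48 h with TGF-β1 5 ng/ml alone or together with the mixture at 20 and 40 µM, then lysed. Phospho-p42/44 MAPK detected by Western blot, with total p42/44 MAPK as loading control.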

[6] = tested on: SNU-182; experiment: Inhibition of TGFbeta1-induced invasion in human SNU182 cells at 40 uM measured after 48 hrs in presence of (E)-1-(9-Ethyl-9H-carbazol-3-yl)-5-(4-hydroxy-3-methoxyphenyl)pent-1-en-3-one by microscopic method; assay type: functional, cell-based
How it was run: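 Matrigel invasion chamber: SNU182 cells in the inner chamber received TGF-β1 with or without the mixture for 48 h. Cells on the lower surface stained, imaged at 200×, and counted. Mean±SD of triplicates.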

[7] = tested on: SNU-182; experiment: Inhibition of TGFbeta1-induced epithelial-mesenchymal transition in human SNU182 cells assessed as reduction in downregulation of E-cadherin expression at 40 uM preincubated for 2 hrs followed by TGFbeta1 addition measured after 48 hrs by Western blot method; assay type: functional, cell-based; how it was run: as §3
[8] = tested on: SNU-182; experiment: Inhibition of TGFbeta1-induced epithelial-mesenchymal transition in human SNU182 cells assessed as reduction in downregulation of E-cadherin expression preincubated for 2 hrs followed by TGFbeta1 addition measured after 48 hrs in presence of zingerone by Western blot method; assay type: functional, cell-based; how it was run: as §3
[9] = molecular target: T1, NF-kappa-B inhibitor alpha (Homo sapiens) (UniProt P25963); experiment: Inhibition of TGFbeta1-induced IkB-alpha phosphorylation in human SNU182 cells at 20 to 40 uM preincubated for 2 hrs followed by TGFbeta1 addition measured after 120 mins in presence of zingerone by Western blot method; assay type: cell-based
T1 sequence (whole entry): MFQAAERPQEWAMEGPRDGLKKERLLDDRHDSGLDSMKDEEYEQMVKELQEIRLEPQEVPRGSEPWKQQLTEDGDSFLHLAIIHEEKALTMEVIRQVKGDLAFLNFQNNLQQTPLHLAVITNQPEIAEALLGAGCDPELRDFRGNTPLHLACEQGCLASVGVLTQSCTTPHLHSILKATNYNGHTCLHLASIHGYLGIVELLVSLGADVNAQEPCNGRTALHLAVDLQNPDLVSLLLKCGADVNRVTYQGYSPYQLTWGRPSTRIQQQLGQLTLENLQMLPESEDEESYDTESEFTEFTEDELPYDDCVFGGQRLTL
How it was run: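 SNU182 cells pretreated with the mixture (20 and 40 µM) for 2 h, then exposed to TGF-β1 for 120 min. IκB protein assessed by Western blot, with GAPDH loading control.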

[10] = tested on: SNU-182; experiment: Inhibition of TGFbeta1-induced epithelial-mesenchymal transition in human SNU182 cells assessed as reduction in mesenchymal phenotype preincubated for 2 hrs followed by TGFbeta1 addition measured after 48 hrs in presence of zingerone; assay type: functional, cell-based
How it was run: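 Cells preincubated 2 h in serum-free medium with the mixture (20 and 40 µM), then treated with TGF-β1 5 ng/ml for 48 h. Morphology (spindle-like, elongated shape, scattering) assessed by microscopy.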

[11] = tested on: SNU-182; experiment: Inhibition of TGFbeta1-induced epithelial-mesenchymal transition in human SNU182 cells assessed as reduction in MMP9 mRNA expression preincubated for 2 hrs followed by TGFbeta1 addition measured after 48 hrs in presence of zingerone by qRT-PCR method; assay type: functional, cell-based
How it was run: (§4)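 SNU182 cells pretreated 2 h with single agents (12.5 or 40 µM) or the mixture (20 or 40 µM), then TGF-β 5 ng/ml for 48 h. MMP-2 and MMP-9 mRNA measured by RT-PCR with densitometry and by qRT-PCR, fold change by the 2^-ΔΔCt method. Mean±SD of triplicates.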

[12] = species: Homo sapiens; experiment: Inhibition of TGFbeta1-induced NF-kB nuclear translocation in human SNU182 cells preincubated for 2 hrs followed by TGFbeta1 addition measured after 12 hrs in presence of zingerone by Western blot method; assay type: cell-based
How it was run: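 Mixture added to SNU182 cells for 2 h before TGF-β1 for 12 h. Cytosolic and nuclear fractions analysed by Western blot for NF-κB, with COX4 as cytosolic and Lamin B1 as nuclear marker.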

[13] = species: Homo sapiens; experiment: Inhibition of TGFbeta1-induced NF-kB binding activity in human SNU182 cells at 20 to 40 uM measured after 48 hrs in presence of zingerone by luciferase reporter gene assay; assay type: cell-based
How it was run: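 Cells transfected with pGL4.32-NF-κB-RE-Luc or empty pGL4.32, then treated with the mixture and/or TGF-β1. Luciferase reporter activity read. Mean±SD of triplicates.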

[14] = tested on: SNU-182; experiment: Inhibition of TGFbeta1-induced epithelial-mesenchymal transition in human SNU182 cells assessed as reduction in MMP2 mRNA expression at 12.5 uM preincubated for 2 hrs followed by TGFbeta1 addition measured after 48 hrs by qRT-PCR method; assay type: functional, cell-based; how it was run: as §4
[15] = tested on: SNU-182; experiment: Growth inhibition of human SNU182 cells at <12.5 uM after 48 hrs by CCK8 assay; assay type: functional, cell-based

SMILES	inhibition [1]	inhibition [2]	inhibition [3]	inhibition [4]	inhibition [5]	inhibition [6]	inhibition [7]	inhibition [8]	inhibition [9]	inhibition [10]	inhibition [11]	inhibition [12]	inhibition [13]	inhibition [14]	growth inhibition (GI) [15]
COc1cc(CCC(C)=O)ccc1O	Active	Dose-dependent effect	Active	Active	Dose-dependent effect	Active	inactive								
CCn1c2ccccc2c2cc(/C=C/C(=O)CCc3ccc(O)c(OC)c3)ccc21								Dose-dependent effect	Active	Dose-dependent effect	Dose-dependent effect	Dose-dependent effect	Active	inactive	inactive
